Source: ChEMBL document CHEMBL1132157 (J Med Chem, 1999)

What was measured:
[1] = biological target: T1, 5-hydroxytryptamine receptor 1D (Homo sapiens, UniProt P28221); test: Agonist-induced [35S]- GTPgammaS binding in CHO cells stably transfected with 5-hydroxytryptamine 1D receptor; format: cell-based
Outline: (§1)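 Membranes from thawed CHO cells with human 5-HT1D, prepared in ice-cold 20 mM Hepes/EDTA at pH 7.4, spun at 40000g. Assay buffer: 100 mM NaCl, 10 mM MgCl2, 0.1% ascorbate, 10 μM pargyline. GDP 100 μM plus drug, 20 min at 30 °C, then ice 15 min. Then 100 pM [35S]GTPγS, 30 min at 30 °C, filtration. Emax is taken as % of maximal 5-HT response; duplicates, 2–5 occasions.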

[2] = biological target: T1, 5-hydroxytryptamine receptor 1D; test: Displacement of [3H]5-HT binding to cloned human 5-hydroxytryptamine 1D receptor stably expressed in CHO cells; format: cell-based
Outline: (§2)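 Membranes from thawed CHO cells with human 5-HT1B or 5-HT1D, washed in 50 mM Tris-HCl pH 7.7, preincubated 10 min at 37 °C to remove endogenous 5-HT. Buffer holds 0.1% ascorbate, 10 μM pargyline and 4 mM CaCl2. Uses 2.0 nM [3H]5-HT, 30 min at 37 °C; 10 μM 5-HT defines nonspecific binding. Filtration; IC50 by nonlinear regression; duplicates, 2–5 occasions.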

[3] = Ratio of IC50 for human 5-HT1B to human 5-HT1D receptors
[4] = biological target: 5-hydroxytryptamine receptor 1B (Homo sapiens, UniProt P28222); test: Displacement of [3H]5-HT binding to cloned 5-hydroxytryptamine 1B receptor stably expressed in CHO cells; format: cell-based; outline: as §2
[5] = biological target: T1, 5-hydroxytryptamine receptor 1D; test: Maximum stimulation of [35S]GTP-gamma-S, binding in CHO cells expressing human 5-HT-1d relative to 5-HT; format: functional, cell-based; outline: as §1

T1 sequence (P28221 whole entry): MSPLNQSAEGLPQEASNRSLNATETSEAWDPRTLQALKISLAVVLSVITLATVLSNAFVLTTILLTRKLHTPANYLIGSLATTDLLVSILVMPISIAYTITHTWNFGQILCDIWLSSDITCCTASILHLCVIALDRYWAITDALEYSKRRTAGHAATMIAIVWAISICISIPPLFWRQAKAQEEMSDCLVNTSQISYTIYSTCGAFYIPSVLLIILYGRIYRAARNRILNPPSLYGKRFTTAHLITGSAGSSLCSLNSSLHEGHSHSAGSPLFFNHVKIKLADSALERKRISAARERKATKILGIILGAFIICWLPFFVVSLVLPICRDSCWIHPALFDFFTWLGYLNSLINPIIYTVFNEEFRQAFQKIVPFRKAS
Sequence of 5-hydroxytryptamine receptor 1B (P28222 whole entry): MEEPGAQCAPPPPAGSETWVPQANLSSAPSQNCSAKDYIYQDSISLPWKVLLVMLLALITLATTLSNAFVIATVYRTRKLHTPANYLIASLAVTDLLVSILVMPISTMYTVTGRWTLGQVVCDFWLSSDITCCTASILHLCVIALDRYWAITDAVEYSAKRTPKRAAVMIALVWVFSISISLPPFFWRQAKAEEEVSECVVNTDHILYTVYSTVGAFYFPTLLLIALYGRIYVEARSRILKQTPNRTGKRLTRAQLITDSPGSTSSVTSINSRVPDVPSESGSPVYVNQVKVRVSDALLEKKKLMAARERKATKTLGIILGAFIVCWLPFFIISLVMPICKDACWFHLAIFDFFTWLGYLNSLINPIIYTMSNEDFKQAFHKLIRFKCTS

Row | SMILES | EC50 [1] | IC50 [2] | Selectivity [3] | IC50 [4] | Efficacy [5]
1 | C[C@H](O)[C@H](NC1CCN(CCCc2c[nH]c3ccc(-n4cnnc4)cc23)CC1)c1ccccc1 | 30 nM | 7.6 nM | 20 | 150 nM | 81%
2 | NC1CCN(CCCc2c[nH]c3ccc(-n4cnnc4)cc23)CC1 |  | 12 nM | 5.3 | 63 nM | 
3 | COC[C@H](NC1CCN(CCCc2c[nH]c3ccc(-n4cnnc4)cc23)CC1)c1ccc(F)cc1 |  | 1.4 nM | 64 | 89 nM | 
4 | C[C@@H](NC1CCN(CCCc2c[nH]c3ccc(-n4cnnc4)cc23)CC1)c1ccccc1 | 13 nM | 0.4 nM | 88 |  | 90%
5 | CC(=O)Nc1ccc(CNC2CCN(CCCc3c[nH]c4ccc(-n5cnnc5)cc34)CC2)cc1 | 5 nM | 3 nM | 15 | 45 nM | 75%
6 | OC[C@H](NC1CCN(CCCc2c[nH]c3ccc(-n4cnnc4)cc23)CC1)c1ccccc1 | 1.7 nM |  | 85 |  | 95%
7 | CNS(=O)(=O)Cc1ccc2[nH]cc(CCCN3CCC(N[C@H](C)c4ccccc4)CC3)c2c1 |  | 43 nM | 6 | 260 nM | 
8 | CC(=O)Nc1ccc(CNCC2CCN(CCCc3c[nH]c4ccc(-n5cnnc5)cc34)CC2)cc1 |  | 4.2 nM | 2.1 | 8.9 nM | 
9 | CC(=O)Nc1ccc(CCN(C)C2CCN(CCCc3c[nH]c4ccc(-n5cnnc5)cc34)CC2)cc1 |  | 5.7 nM | 12 | 66 nM | 
10 | CN(CC1CCN(CCCc2c[nH]c3ccc(-n4cnnc4)cc23)CC1)[C@@H](CO)c1ccccc1 |  | 6 nM | 14 | 85 nM | 
11 | OC[C@H](NC1CCN(CCCc2c[nH]c3ccc(-n4cncn4)cc23)CC1)c1ccccc1 | 7.4 nM | 4.1 nM | 98 | 400 nM | 77%
12 | c1ccc(NCC2CCN(CCCc3c[nH]c4ccc(-n5cnnc5)cc34)CC2)nc1 |  | 1.7 nM | 1.9 | 3.3 nM | 
13 | C=CCN(C)C1CCN(CCCc2c[nH]c3ccc(-n4cnnc4)cc23)CC1 |  | 20 nM | 16 | 320 nM | 
14 | CN(Cc1cccs1)C1CCN(CCCc2c[nH]c3ccc(-n4cnnc4)cc23)CC1 | 3.5 nM | 4.3 nM | 33 | 140 nM | 81%
15 | CN(Cc1ccoc1)C1CCN(CCCc2c[nH]c3ccc(-n4cnnc4)cc23)CC1 | 8.9 nM | 8.1 nM | 25 | 200 nM | 87%
16 | OC[C@H](NC1CCN(CCCc2c[nH]c3ccc(Cn4cncn4)cc23)CC1)c1ccccc1 | 32 nM | 23 nM | 57 | 1300 nM | 76%
17 | O[C@@H]1Cc2ccccc2[C@H]1NC1CCN(CCCc2c[nH]c3ccc(-n4cnnc4)cc23)CC1 | 13 nM | 6.6 nM | 32 | 210 nM | 75%
18 | c1ccc(CNCC2CCN(CCCc3c[nH]c4ccc(-n5cnnc5)cc34)CC2)cc1 | 5.6 nM | 1.6 nM | 18 | 28 nM | 101%
19 | C[C@@H](NC1CCN(CCCc2c[nH]c3ccc(-n4ccnc4)cc23)CC1)c1ccccc1 | 6.2 nM | 4.2 nM | 26 | 110 nM | 65%
20 | OC[C@H](NC1CCN(CCCc2c[nH]c3ccc(-n4ccnc4)cc23)CC1)c1ccccc1 | 0.8 nM | 0.7 nM | 140 | 100 nM | 74%
21 | C[C@H](NCC1CCN(CCCc2c[nH]c3ccc(-n4cnnc4)cc23)CC1)c1ccccc1 |  | 4.4 nM | 13 | 58 nM | 
22 | c1ccc2c(c1)CCC2NCC1CCN(CCCc2c[nH]c3ccc(-n4cnnc4)cc23)CC1 (stereo not drawn) | 1.3 nM | 1.1 nM | 23 | 25 nM | 78%
23 | CC(=O)Nc1ccc(CN(C)C2CCN(CCCc3c[nH]c4ccc(-n5cnnc5)cc34)CC2)cc1 |  | 19 nM | 5.3 | 100 nM | 
24 | c1cncc(CNC2CCN(CCCc3c[nH]c4ccc(-n5cnnc5)cc34)CC2)c1 |  | 35 nM | 4 | 140 nM | 
25 | CN(CC1CCN(CCCc2c[nH]c3ccc(-n4cnnc4)cc23)CC1)S(=O)(=O)c1ccccc1 |  | 1.6 nM | 11 | 18 nM | 
26 | CN(Cc1ccco1)C1CCN(CCCc2c[nH]c3ccc(-n4cnnc4)cc23)CC1 |  | 9.3 nM | 9.6 | 89 nM | 

Row | SMILES | EC50 [1] | IC50 [2] | Selectivity [3] | IC50 [4] | Efficacy [5]
27 | CC(=O)Nc1ccc([C@@H](C)NCC2CCN(CCCc3c[nH]c4ccc(-n5cnnc5)cc34)CC2)cc1 |  | 1.5 nM | 5.9 | 8.9 nM | 
28 | C[C@@H](NCC1CCN(CCCc2c[nH]c3ccc(-n4cnnc4)cc23)CC1)c1ccccc1 |  | 1.4 nM | 10 | 14 nM | 
29 | c1ccc2c(c1)CCC2NC1CCN(CCCc2c[nH]c3ccc(-n4cnnc4)cc23)CC1 (stereo not drawn) | 25 nM | 8.9 nM | 31 | 280 nM | 68%
30 | CN(Cc1ccc(S(C)(=O)=O)cc1)CC1CCN(CCCc2c[nH]c3ccc(-n4cnnc4)cc23)CC1 |  | 8.1 nM | 8.1 | 66 nM | 
31 | CN(C1CCN(CCCc2c[nH]c3ccc(-n4cnnc4)cc23)CC1)S(=O)(=O)c1ccccc1 |  | 1.5 nM | 6.7 | 10 nM | 
32 | CN(C(=O)Nc1ccccc1)C1CCN(CCCc2c[nH]c3ccc(-n4cnnc4)cc23)CC1 |  | 18 nM | 7.8 | 140 nM | 
33 | CC(C)=CCN(C)C1CCN(CCCc2c[nH]c3ccc(-n4cnnc4)cc23)CC1 | 1.8 nM | 0.5 nM | 82 | 41 nM | 115%
34 | c1ccc(CNC2CCN(CCCc3c[nH]c4ccc(-n5cnnc5)cc34)CC2)cc1 | 7.6 nM | 4.6 nM | 26 | 120 nM | 76%
35 | CC(=O)Nc1ccc(CN(C)CC2CCN(CCCc3c[nH]c4ccc(-n5cnnc5)cc34)CC2)cc1 | 2.8 nM | 0.6 nM | 40 | 24 nM | 94%
36 | Oc1nc2ccccc2n1C1CCN(CCCc2c[nH]c3ccc(-n4cnnc4)cc23)CC1 | 2.2 nM | 1.2 nM | 62 | 74 nM | 72%
37 | C[C@@H](O)[C@H](NC1CCN(CCCc2c[nH]c3ccc(-n4cnnc4)cc23)CC1)c1ccccc1 | 1 nM | 0.9 nM | 53 | 48 nM | 85%
38 | O=C(c1ccc(F)cc1)C1CCN(CCn2c(=O)[nH]c3ccccc3c2=O)CC1 [KETANSERIN] |  | 270 nM | > 37 | > 10000 nM | 
39 | CC(=O)Nc1ccc(CCNC2CCN(CCCc3c[nH]c4ccc(-n5cnnc5)cc34)CC2)cc1 |  | 12 nM | 14 | 170 nM | 
40 | OC[C@@H](NCC1CCN(CCCc2c[nH]c3ccc(-n4cnnc4)cc23)CC1)c1ccccc1 |  | 3.4 nM | 10 | 34 nM | 
41 | CN(CC1CCN(CCCc2c[nH]c3ccc(-n4cnnc4)cc23)CC1)C(=O)Nc1ccccc1 |  | 5.9 nM | 1.1 | 6.2 nM | 
42 | CN(C)C[C@H](NC1CCN(CCCc2c[nH]c3ccc(-n4cnnc4)cc23)CC1)c1ccccc1 |  | 1.5 nM | 8.7 | 13 nM | 
43 | CN(Cc1ccccc1)C1CCN(CCCc2c[nH]c3ccc(-n4cnnc4)cc23)CC1 |  |  | 67 |  | 
44 | OC[C@H](NCC1CCN(CCCc2c[nH]c3ccc(-n4cnnc4)cc23)CC1)c1ccccc1 |  | 5.9 nM | 13 | 79 nM | 
45 | O[C@H]1Cc2ccccc2C1NC1CCN(CCCc2c[nH]c3ccc(-n4cnnc4)cc23)CC1 (stereo partly drawn) |  | 37 nM | 8.1 | 300 nM | 
46 | CC(=O)Nc1ccc(C(=O)N(C)CC2CCN(CCCc3c[nH]c4ccc(-n5cnnc5)cc34)CC2)cc1 |  | 17 nM | 2.4 | 40 nM | 
47 | CC(C)=CCCN(C)C1CCN(CCCc2c[nH]c3ccc(-n4cnnc4)cc23)CC1 |  | 2.6 nM | 9.2 | 24 nM | 
48 | c1ccc(CNC2CCN(CCCc3c[nH]c4ccc(-n5cnnc5)cc34)CC2)nc1 |  | 14 nM | 5.4 | 76 nM | 
49 | c1cc2[nH]cc(CCN3CCCC3)c2cc1-n1cnnc1 |  |  | 9 |  | 
50 | CN(CC1CC1)C1CCN(CCCc2c[nH]c3ccc(-n4cnnc4)cc23)CC1 |  | 22 nM | 12 | 260 nM | 
51 | CN(Cc1ccccc1)CC1CCN(CCCc2c[nH]c3ccc(-n4cnnc4)cc23)CC1 |  | 0.9 nM | 30 | 27 nM | 93%
52 | CN(Cc1ccc(S(C)(=O)=O)cc1)C1CCN(CCCc2c[nH]c3ccc(-n4cnnc4)cc23)CC1 |  | 18 nM | 7.8 | 140 nM | 
